From ChEMBL document CHEMBL4190330, “Discovery of Potent and Selective A2A Antagonists with Efficacy in Animal Models of Parkinson's Disease and Depression” (ACS Med Chem Lett, 2017)
The source made the active and inactive calls. The calls are words filed in the database; no cut-off is given here.

Tests used:
Adenosine receptor A2a = Adenosine receptor A2a (Rattus norvegicus, UniProt P30543); assay: Antagonist activity at rat A2A receptor assessed as reduction in CGS-21680-induced cAMP level pretreated for 15 mins followed by CGS-21680 addition measured after 30 mins by HTRF assay; assay type: functional
Outline: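 HTRF-based cAMP functional assay; each compound tested at 12 concentrations, every point in triplicate; Ki given as mean of two independent experiments (n=2).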

Homo sapiens = organism: Homo sapiens; assay: Selectivity ratio of Ki for displacement of [3H]-MRS-1754 from human A2B receptor expressed in HEK293 cell membranes to Ki for displacement of [3H]ZM241385 from human A2A receptor expressed in HEK293 cell membranes
Outline: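 Radioligand binding used membranes from HEK-293 cells overexpressing each human adenosine receptor isoform. Points were run in triplicate, and 8-concentration IC50 curves were plotted to give Ki. The selectivity value is the Ki at the off-target isoform divided by the Ki at hA2A.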

Adenosine receptor A2b = target: T1, Adenosine receptor A2b (Homo sapiens, UniProt P29275); assay: Displacement of [3H]-MRS-1754 from human A2B receptor expressed in HEK293 cell membranes after 90 mins radioligand binding assay
T1 sequence (P29275 whole entry): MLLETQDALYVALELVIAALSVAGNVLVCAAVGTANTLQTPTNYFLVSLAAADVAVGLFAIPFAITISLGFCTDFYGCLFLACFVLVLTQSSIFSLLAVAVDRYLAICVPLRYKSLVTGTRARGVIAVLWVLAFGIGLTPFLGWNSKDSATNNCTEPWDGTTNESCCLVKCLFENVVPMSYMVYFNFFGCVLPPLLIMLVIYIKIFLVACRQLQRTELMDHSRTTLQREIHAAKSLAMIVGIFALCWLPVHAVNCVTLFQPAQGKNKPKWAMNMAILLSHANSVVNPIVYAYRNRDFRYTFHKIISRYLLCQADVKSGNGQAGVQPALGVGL
Outline: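 Membranes from HEK-293 cells overexpressing the relevant human adenosine receptor subtype; all points in triplicate; Ki derived from 8-concentration IC50 curves.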

[1] = target: T2, Adenosine receptor A3 (Homo sapiens) (UniProt P0DMS8); assay: Displacement of [3H]-HEMADO from human A3 receptor expressed in HEK293 cell membranes at 10 uM after 90 mins radioligand binding assay
T2 sequence (whole entry): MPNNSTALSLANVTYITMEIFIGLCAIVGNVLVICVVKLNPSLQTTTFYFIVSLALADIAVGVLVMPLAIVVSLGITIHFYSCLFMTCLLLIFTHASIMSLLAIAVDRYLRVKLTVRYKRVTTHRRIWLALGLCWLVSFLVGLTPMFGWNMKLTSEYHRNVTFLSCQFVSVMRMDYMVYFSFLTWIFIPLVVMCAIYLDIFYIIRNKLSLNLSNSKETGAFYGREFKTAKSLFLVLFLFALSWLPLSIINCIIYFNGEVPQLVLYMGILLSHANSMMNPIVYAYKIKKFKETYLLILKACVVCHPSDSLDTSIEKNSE
Outline: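 Membranes from HEK-293 cells overexpressing human A3 receptor; points in triplicate; highest concentration tested 10 µM.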

[2] = target: T3, Adenosine receptor A2b (Homo sapiens) (UniProt P29275); assay: Antagonist activity at human A2B receptor expressed in HEK293 cell membranes assessed as inhibition of NECA-induced cAMP level at 10 uM pretreated for 15 mins followed by NECA addition measured after 15 mins by HTRF assay; assay type: functional, cell-based
T3 sequence (whole entry): T1 sequence (P29275 whole entry)
Outline: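 HTRF cAMP functional assay on the human receptor isoform, run in triplicate at 12 concentrations with a top concentration of 10 µM, in two independent experiments. Inhibition at 10 µM is recorded where no Ki could be derived.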

[3] = Metabolic stability in mouse liver microsomes assessed as metabolic rate; assay type: ADME, microsome
Outline: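 Liver microsomes (mouse, rat, dog, human) at 0.125 mg/mL protein; metabolic rate expressed as nmol/min/mg.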

[4] = Permeability across basolateral to apical side in human Caco2 cells; assay type: ADME, cell-based; conditions: caco-2
[5] = Protein binding in dog plasma; assay type: ADME, cell-free, Canis lupus familiaris; conditions: read-out: PPB (converted)
Cytochrome P450 1A2 = target: T4, Cytochrome P450 1A2 (Homo sapiens, UniProt P05177); assay: Inhibition of CYP1A2 (unknown origin); assay type: ADME
T4 sequence (P05177 whole entry): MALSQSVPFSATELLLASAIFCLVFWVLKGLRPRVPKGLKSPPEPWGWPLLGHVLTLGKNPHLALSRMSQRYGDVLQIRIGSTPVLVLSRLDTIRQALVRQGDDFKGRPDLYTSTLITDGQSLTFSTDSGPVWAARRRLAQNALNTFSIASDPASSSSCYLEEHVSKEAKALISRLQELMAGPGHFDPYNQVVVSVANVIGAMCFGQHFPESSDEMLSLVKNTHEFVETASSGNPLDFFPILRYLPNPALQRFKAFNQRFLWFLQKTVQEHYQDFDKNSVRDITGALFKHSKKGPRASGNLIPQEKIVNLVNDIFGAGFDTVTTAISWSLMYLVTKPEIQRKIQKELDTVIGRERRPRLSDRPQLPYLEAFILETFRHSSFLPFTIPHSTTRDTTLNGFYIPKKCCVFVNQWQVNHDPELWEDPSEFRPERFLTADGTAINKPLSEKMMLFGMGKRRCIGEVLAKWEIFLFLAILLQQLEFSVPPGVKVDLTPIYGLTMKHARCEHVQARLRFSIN

[6] = Terminal half-life in Wistar rat at 3 mg/kg, iv by LC-MS/MS analysis; assay type: ADME, organism-based; conditions: in vivo, read-out: beta t1/2 (converted)
Outline: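 Male Wistar rats, n = 4; iv dose 3 mg/kg in 10% NMP, 10% Cremophor EL, acetate buffer pH 4.2 q.s.; values are means.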

Rattus norvegicus = assay: Protection against L-DOPA-induced dyskinesias in 6-OHDA-lesioned Wistar rat model of parkinson's disease assessed as reduction in abnormal involuntary movements at 0.3 to 3 mg/kg, po administered twice daily for 21 days measured every 7 days; assay type: functional, organism-based
Outline: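 6-OHDA-lesioned rats given oral test compound (0.3-3 mg/kg) with L-DOPA, repeated daily; abnormal involuntary movements scored; mean ± SEM, n=6-7.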

Mus musculus [7] = assay: Antidepressant-like activity in po dosed mouse assessed as reduction in immobility time treated 1 hr prior to testing measured for 6 mins by tail suspension test
Mus musculus [8] = assay: Antidepressant-like activity in po dosed mouse assessed as reduction in immobility time treated 1 hr prior to testing measured last 4 mins of 6 mins test by forced swim test

Sequence of Adenosine receptor A2a (P30543 whole entry): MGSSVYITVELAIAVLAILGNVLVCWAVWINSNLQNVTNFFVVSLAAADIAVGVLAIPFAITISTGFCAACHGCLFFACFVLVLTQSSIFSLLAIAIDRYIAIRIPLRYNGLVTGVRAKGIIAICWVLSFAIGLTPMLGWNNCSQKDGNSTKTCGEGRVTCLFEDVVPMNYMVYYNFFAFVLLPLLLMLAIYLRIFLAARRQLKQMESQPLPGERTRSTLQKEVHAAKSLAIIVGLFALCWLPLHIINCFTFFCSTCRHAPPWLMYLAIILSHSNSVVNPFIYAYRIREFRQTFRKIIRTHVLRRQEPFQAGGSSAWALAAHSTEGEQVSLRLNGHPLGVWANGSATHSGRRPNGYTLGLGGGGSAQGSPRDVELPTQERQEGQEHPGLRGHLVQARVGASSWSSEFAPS

SMILES: COCCOc1ccc(N2CCN(CCn3c(=O)n(C)c4c3nc(N)n3nc(-c5nccs5)nc43)CC2)cc1F
- Ki (Adenosine receptor A2a): 0.00044 to 0.0044 µM
- Ratio Ki (Homo sapiens): > 3000
- Ki (Adenosine receptor A2b): 5 µM
- inhibition [1]: inactive
- inhibition [2]: < 50%
- Drug metabolism [3]: 0.08 nmol/min/mg
- permeability [4]: Permeable
- fraction unbound [5]: 0.22
- IC50 (Cytochrome P450 1A2): > 10 µM
- half-life [6]: 1 h
- Activity (Rattus norvegicus): Active
- ED50 (Mus musculus [7]): 0.7 mg/kg
- ED50 (Mus musculus [8]): 5.29 mg/kg
